Test results from ChEMBL document CHEMBL4004839, “Targeting Bacillosamine Biosynthesis in Bacterial Pathogens: Development of Inhibitors to a Bacterial Amino-Sugar Acetyltransferase from Campylobacter jejuni” (J Med Chem, 2017).
The source made the active and inactive calls. The rule behind the calls is not given here.

What was measured:
[1] = target: T1, UDP-N-acetylbacillosamine N-acetyltransferase (Campylobacter jejuni subsp. jejuni serotype O:2 (strain ATCC 700819 /NCTC 11168), UniProt Q0P9D1); assay: Inhibition of Campylobacter jejuni NCTC 11168 PglD acetyltransferase expressed in Escherichia coli BL-21(DE3) strain (Stratagene) assessed as release of CoASH preincubated for 30 mins followed by addition of 300 uM AcCoA and 500 uM UDP-4-aminosugar as substrate by Ellman's method
T1 sequence (Q0P9D1 whole entry): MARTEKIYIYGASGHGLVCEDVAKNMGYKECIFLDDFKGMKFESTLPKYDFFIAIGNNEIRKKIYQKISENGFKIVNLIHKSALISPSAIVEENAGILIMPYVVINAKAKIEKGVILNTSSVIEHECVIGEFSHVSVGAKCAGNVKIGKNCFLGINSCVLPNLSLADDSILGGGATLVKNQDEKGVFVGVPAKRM
Summary of the method: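 Continuous DTNB read-out of CoASH release. Inhibitor (DMSO stock) preincubated 30 min at RT with PglD in 50 mM HEPES pH 7.8, 1 mM MgCl2, 0.05 mg/mL BSA, 0.001% Triton X-100. […] Initial rates over 5 min at RT, A412. IC50 derived.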

[2] = target: T2, UDP-N-acetylbacillosamine N-acetyltransferase (Campylobacter jejuni subsp. jejuni serotype O:2 (strain ATCC 700819 /NCTC 11168)) (UniProt Q0P9D1); assay: Binding affinity to Campylobacter jejuni NCTC 11168 PglD acetyltransferase expressed in Escherichia coli BL-21(DE3) strain (Stratagene) assessed as change in melting temperature at 100 uM by Sypro orange dye-based differential scanning fluorimetry
T2 sequence (whole entry): T1 sequence (Q0P9D1 whole entry)

[3] = target: T1, UDP-N-acetylbacillosamine N-acetyltransferase; assay: Inhibition of Campylobacter jejuni NCTC 11168 PglD acetyltransferase expressed in Escherichia coli BL-21(DE3) strain (Stratagene) assessed as release of CoASH preincubated for 45 mins followed by addition of AcCoA and UDP-4-aminosugar measured after 30 mins by fragment-based high-throughput screening analysis
Summary of the method: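 End-point screen with compounds at 10 μM final. Started with 100 μM UDP-4-aminosugar, quenched at 30 min with 2 mM DTNB, 1 mM EDTA, 20% 1-propanol (final). Developed 5 min, read at 405 nm.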

[4] = target: T2, UDP-N-acetylbacillosamine N-acetyltransferase (Campylobacter jejuni subsp. jejuni serotype O:2 (strain ATCC 700819 /NCTC 11168)); assay: Effect on quaternary structure of Campylobacter jejuni NCTC 11168 PglD acetyltransferase expressed in Escherichia coli BL-21(DE3) strain (Stratagene) assessed as polydispersity index of PgID at 250 uM by dynamic light scattering method (reference value: 31%)
Summary of the method: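 Recombinant C. jejuni PglD (His8-TEV construct, tag removed, Ni-NTA then size-exclusion purified) at 25 μM, with or without 250 μM inhibitor, in 50 mM HEPES 7.5, 100 mM NaCl, 3% DMSO final. Scattering measured at 90° with 685 nm laser; analysed with Rayleigh scattering model to give radius and polydispersity index.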

[5] = target: T2, UDP-N-acetylbacillosamine N-acetyltransferase (Campylobacter jejuni subsp. jejuni serotype O:2 (strain ATCC 700819 /NCTC 11168)); assay: Effect on quaternary structure of Campylobacter jejuni NCTC 11168 PglD acetyltransferase expressed in Escherichia coli BL-21(DE3) strain (Stratagene) assessed as hydrodynamic radius of apo PgID at 250 uM by dynamic light scattering method (reference value: 34 Angstrom)
Summary of the method: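 DLS on 25 μM PglD with or without 250 μM inhibitor in 50 mM HEPES 7.5, 100 mM NaCl, 3% DMSO final. Scattering measured at 90° with 685 nm laser. Radius and polydispersity index derived with a Rayleigh scattering model.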

[6] = target: T2, UDP-N-acetylbacillosamine N-acetyltransferase (Campylobacter jejuni subsp. jejuni serotype O:2 (strain ATCC 700819 /NCTC 11168)); assay: Competitive inhibition of Campylobacter jejuni NCTC 11168 PglD acetyltransferase expressed in Escherichia coli BL-21(DE3) strain (Stratagene) assessed as release of CoASH preincubated for 30 mins followed by addition of AcCoA and higher levels of UDP-4-aminosugar as substrate by Ellman's method
Summary of the method: (§1)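 Same continuous DTNB-coupled PglD assay: 30 min RT inhibitor–enzyme preincubation, 3 nM PglD, HEPES pH 7.8 buffer, A412 initial rates over 5 min. IC50 determined while raising one substrate above standard (300 μM AcCoA, 500 μM UDP-4-amino-sugar): AcCoA raised 2- or 5-fold, or UDP-4-amino-sugar raised to higher levels.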

[7] = target: T1, UDP-N-acetylbacillosamine N-acetyltransferase; assay: Competitive inhibition of Campylobacter jejuni NCTC 11168 PglD acetyltransferase expressed in Escherichia coli BL-21(DE3) strain (Stratagene) assessed as release of CoASH preincubated for 30 mins followed by addition of UDP-4-aminosugar and 5 fold excess AcCoA as substrate by Ellman's method; summary of the method: as §1
[8] = target: T1, UDP-N-acetylbacillosamine N-acetyltransferase; assay: Competitive inhibition of Campylobacter jejuni NCTC 11168 PglD acetyltransferase expressed in Escherichia coli BL-21(DE3) strain (Stratagene) assessed as release of CoASH preincubated for 30 mins followed by addition of UDP-4-aminosugar and 2 fold excess AcCoA as substrate by Ellman's method; summary of the method: as §1

Structure (SMILES) | IC50 [1] [µM] | ΔTm [2] [°C] | also measured
CNc1nc(CCCCc2ccccc2)nc2sc(C(=O)O)c(C)c12 | 4.1 | 7.4 | –
CC(=O)Nc1ccc(CCc2nc(NCCN)c3c(C)c(C(=O)O)sc3n2)cc1 | 1.4 | 5.3 | –
Cc1c(C(=O)O)sc2nc(CCc3ccccc3)nc(NCCc3ccccc3)c12 | 1.4 | 13.2 | –
CO[C@H](CNc1nc(C[C@@H](C)c2ccccc2)nc2sc(C(=O)O)c(C)c12)c1ccccc1 | 0.42 | 9.9 | –
Cc1c(C(=O)O)sc2nc[nH]c(=O)c12 | – | – | IC50 [3]: 860 µM
Cc1c(C(=O)O)sc2nc(CCc3ccccc3)nc(NC3Cc4ccccc4C3)c12 | 1 | – | –
Cc1c(C(=O)O)sc2nc(CCc3ccccc3)nc(NCc3ccccc3)c12 | 4.5 | – | –
CNc1nc(CCCc2ccccc2)nc2sc(C(=O)O)c(C)c12 | 4.4 | 7.9 | –
CNc1nc(CCc2ccccc2)nc2cc(C(=O)O)sc12 | 3.9 | 4.8 | –
Cc1c(C(=O)O)sc2nc(CCc3ccccc3)nc(NCCc3cccnc3)c12 | 0.34 | 12 | –
Cc1ccc(CCNc2nc(CCc3ccccc3)nc3sc(C(=O)O)c(C)c23)cc1 | 0.72 | – | –
Cc1ccccc1CCNc1nc(CCc2ccccc2)nc2sc(C(=O)O)c(C)c12 | 0.25 | 14.3 | –
CO[C@H](CNc1nc(CCc2ccc(NC(C)=O)cc2)nc2sc(C(=O)O)c(C)c12)c1ccccc1 | 0.27 | 12.5 | Activity [4]: 24%; Activity [5]: 36 Angstrom
Cc1c(C(=O)O)sc2nc(C(C)C)[nH]c(=O)c12 | – | – | IC50 [3]: 122 µM
Cc1c(C(=O)O)sc2nc(CCc3ccccc3)nc(NCCc3ccncc3)c12 | 0.39 | 12 | –
Cc1c(C(=O)O)sc2nc(CCc3ccccc3)nc(NCCc3ccc4c(c3)OCO4)c12 | 0.59 | 11.5 | –
CO[C@H](CNc1nc(C[C@H](C)c2ccccc2)nc2sc(C(=O)O)c(C)c12)c1ccccc1 | 1.1 | 10.4 | –
CNc1nc(CCc2cccc(NC(C)=O)c2)nc2sc(C(=O)O)c(C)c12 | 3.5 | – | –
COc1cc(CCNc2nc(CCc3ccccc3)nc3sc(C(=O)O)c(C)c23)cc(OC)c1 | 0.37 | – | inhibition [6]: Active; IC50 [7]: 1.4 µM; IC50 [8]: 0.63 µM
Cc1cccc(CCNc2nc(CCc3ccccc3)nc3sc(C(=O)O)c(C)c23)c1 | 0.42 | – | –
CNc1nc(CCc2ccccc2)nc2sc(C(=O)O)c(C)c12 | 2.2 | 7.4 | –

Structure (SMILES) | IC50 [1] [µM] | ΔTm [2] [°C] | also measured
Cc1c(C(=O)O)sc2nc(CCc3ccccc3)nc(NCCc3ccccn3)c12 | 0.42 | 12.5 | –
CNc1nc(CCc2ccccc2NC(C)=O)nc2sc(C(=O)O)c(C)c12 | 9 | – | –
CNc1nc(CCc2cccc(OC)c2)nc2sc(C(=O)O)c(C)c12 | 1.1 | 8.4 | –
CNc1nc(CCc2cccc(Cl)c2)nc2sc(C(=O)O)c(C)c12 | 2.1 | 9.4 | –
COc1ccc(CCNc2nc(CCc3ccccc3)nc3sc(C(=O)O)c(C)c23)cc1 | 0.54 | – | –
COc1cccc(CCNc2nc(CCc3ccccc3)nc3sc(C(=O)O)c(C)c23)c1 | 0.45 | – | –
CC(=O)Nc1ccc(CCc2nc(NCCc3ccccn3)c3c(C)c(C(=O)O)sc3n2)cc1 | 0.28 | 11.5 | –
Cc1c(C(=O)O)sc2nc(CCc3ccccc3)nc(NCCN)c12 | 1.6 | 3.6 | –
CNc1nc(CCc2cccc(OC)c2)nc2cc(C(=O)O)sc12 | 1.4 | 5.9 | –
CO[C@@H](CNc1nc(C[C@H](C)c2ccccc2)nc2sc(C(=O)O)c(C)c12)c1ccccc1 | 2 | 9.4 | –
Cc1c(C(=O)O)sc2nc(/C=C/c3ccc4[nH]ccc4c3)[nH]c(=O)c12 | – | – | IC50 [3]: 1 µM
Cc1c(C(=O)O)sc2nc(CCc3ccccc3)nc(NCCc3ccccc3F)c12 | 0.48 | 13.2 | –
CNc1nc(CCc2cccc(F)c2)nc2sc(C(=O)O)c(C)c12 | 2.3 | 8.9 | –
CNc1nc(CCc2ccc(NC(C)=O)cc2)nc2sc(C(=O)O)c(C)c12 | 2.4 | – | –
CNc1nc(CCc2ccc3c(c2)OCO3)nc2sc(C(=O)O)c(C)c12 | 1.8 | 7.4 | –
CNc1nc(CCc2cccc(C(F)(F)F)c2)nc2sc(C(=O)O)c(C)c12 | 4.6 | 7.4 | –
CO[C@@H](CNc1nc(C[C@@H](C)c2ccccc2)nc2sc(C(=O)O)c(C)c12)c1ccccc1 | 0.87 | – | –
Cc1c(C(=O)O)sc2nc(CCc3ccccc3)nc(NCCc3cccc(F)c3)c12 | 0.39 | – | –
COc1ccccc1CCNc1nc(CCc2ccccc2)nc2sc(C(=O)O)c(C)c12 | 0.48 | 13.7 | –
Cc1c(C(=O)O)sc2nc(CCc3ccccc3)nc(NCCc3ccc(F)cc3)c12 | 0.42 | – | –
O=C(O)c1cc(-c2ccco2)[nH]n1 | – | – | IC50 [3]: 8400 µM
